Screening results: PubChem BioAssay, Broad Institute
DENV2 CPE = inhibitors of DENV2 cytopathic effect; DENV2-infected cells, cytopathic effect rescue, plate reader; CPE inhibition, % at 9.99 µM; 350,000 tested, 1.7% active; AID 651640; in the data active means CPE inhibition above about 20%, passing the limit was not always enough; inconclusive means no clear call, values can overlap the other calls; tested in BHK-21 cells
AF4-AF9 inh = inhibitors of human MLL-AF4/AF9 interaction; AID 651704; P42568; 350,000 tested, 0.47% active; AlphaScreen, biotin-AF4 peptide binding to FLAG-AF9; inhibition, % at 10 µM;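 active means every replicate reaching a set inhibition limit, whatever the replicate mean, cut at about 25% in these data; inconclusive means mean inhibition reaches that limit but some replicates miss it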
Target sequence (P42568 whole entry, looked up): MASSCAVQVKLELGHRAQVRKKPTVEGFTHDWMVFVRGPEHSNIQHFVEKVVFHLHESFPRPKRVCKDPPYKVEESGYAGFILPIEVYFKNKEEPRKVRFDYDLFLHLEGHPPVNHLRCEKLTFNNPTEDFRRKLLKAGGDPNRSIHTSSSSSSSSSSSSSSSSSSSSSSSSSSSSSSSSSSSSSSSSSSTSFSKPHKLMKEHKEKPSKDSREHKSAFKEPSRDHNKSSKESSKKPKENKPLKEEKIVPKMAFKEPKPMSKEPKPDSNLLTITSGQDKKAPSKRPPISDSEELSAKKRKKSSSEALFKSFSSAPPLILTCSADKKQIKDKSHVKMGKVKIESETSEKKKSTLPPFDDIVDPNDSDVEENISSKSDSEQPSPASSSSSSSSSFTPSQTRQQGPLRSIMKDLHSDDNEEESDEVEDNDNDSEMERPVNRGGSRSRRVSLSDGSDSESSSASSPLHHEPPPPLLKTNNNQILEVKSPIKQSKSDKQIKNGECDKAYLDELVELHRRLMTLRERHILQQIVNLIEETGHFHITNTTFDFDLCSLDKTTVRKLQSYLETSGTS
rRNA inh HTS = selective bacterial rRNA inhibition in E. coli; E. coli WT GFP vs humanized-ribosome RFP mutants, fluorescence, 24 h; hits give low values; DMSO median 0, no signal -100; GFP signal change (wild-type ribosome), % (concentration not given with the values); 350,000 tested, 1.6% active;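 active means significant combined selectivity score with lowered wild-type GFP, culture density cut under 30%, mutant RFP and density less affected; inactive means any of these conditions unmet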
PfHsp90 set2 = reduces growth (ATP signal) of yeast expressing P. falciparum Hsp90; S. cerevisiae expressing PfHsp90, BacTiter-Glo ATP, 48 h; yeast lacking PDR1 and PDR3 efflux regulators; 310,000 tested, 0.32% active; inhibition, % at 9.4 µM; AID 504621;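 active means every replicate shows inhibition above about 80%, whatever the replicate mean, limit read from the data; inconclusive means mean inhibition reaches the set limit but some replicate falls short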
Cneo AK release = Cryptococcus neoformans lysis via adenylate kinase release; lysis activity, % at 15 µM; 360,000 tested, 0.2% active; C. neoformans lysis, adenylate kinase release luminescence, 4 h; normalised: neutral wells 0, clomiphene wells 100;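 active means mean lysis activity across replicates of at least 80%, whatever share of replicates individually reach that level; inactive means mean lysis activity below 80%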
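Test system: log-phase Cryptococcus neoformans yeast cells. Input: 5 × 10^6 yeast cells/mL. Medium: fresh YPD growth medium. Doses: single dose. Incubation: static 4 h at 37 °C with compound, 1 h detection. Measured by: luminescent adenylate kinase detection reagent. Read-out: signal increase indicating cell lysis. Benchmarks: Clomiphene.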
S100A4 MyoIIA = S100A4-myosin IIA interaction inhibition; P26447; S100A4/TAMRA-MyoIIA peptide fluorescence polarization; inhibition, % at 10.7 µM; 360,000 tested, 0.14% active; AID 652163;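 active means mean inhibition of at least 70% across replicates, with every replicate also reaching that level; inconclusive means mean inhibition reaches 70% but some replicates fall short; inactive means mean inhibition below 70%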
Target sequence (P26447 whole entry, looked up): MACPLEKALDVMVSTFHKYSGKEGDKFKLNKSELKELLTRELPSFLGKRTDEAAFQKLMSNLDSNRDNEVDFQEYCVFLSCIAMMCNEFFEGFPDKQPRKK
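Compound dosing: one dose per compound; test system: human S100A4 monomer with TAMRA-labelled myosin IIA peptide; probe or stimulus: TAMRA-labelled myosin IIA heavy-chain peptide probe, 5 nM; medium: HEPES buffer with Ca2+, pH 7.2; schedule: 5 min incubation before reading; benchmarks: neutral control DMSO, positive control TFP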
Of the large screens only hits and unclear results are named; the others gave an inactive call. Rows were chosen to be rich in hits. Some 3.2% of all compounds tested hit in one or more screens of this group.

O=C(C[C@@H]1CC[C@H]2[C@@H](COC[C@H](O)CN2C(=O)Nc2ccc(Cl)cc2)O1)NCCc1ccncc1	DENV2 CPE inconclusive (no result: PfHsp90 set2)
C[C@@H]1CN([C@H](C)CO)S(=O)(=O)c2ccc(-c3ccccc3)cc2O[C@@H]1CN(C)C(=O)C1CCC1	none (no result: DENV2 CPE, AF4-AF9 inh, PfHsp90 set2, Cneo AK release, S100A4 MyoIIA)
CC1C(=NO)C(C)C(c2ccc(N(C)C)cc2)NC1c1ccc(N(C)C)cc1 (configuration not stated)	AF4-AF9 inh 43
CCC(=O)c1ccc(OCC(=O)Nc2nc(-c3cccnc3)cs2)cc1	none
Cc1ccc(NC(=O)CN(C)C(=O)c2ccccc2OCc2c(C)noc2C)cc1	none (no result: PfHsp90 set2)
CC(=O)N(C)C[C@@H]1Oc2ncc(C#CC(C)(C)O)cc2C(=O)N([C@@H](C)CO)C[C@H]1C	DENV2 CPE 20 (no result: PfHsp90 set2)
C[C@H]1CCCCO[C@H](CN(C)C(=O)Nc2cccc3ccccc23)[C@@H](C)CN([C@@H](C)CO)C(=O)c2cc(NC(=O)Cc3ccccc3)ccc2O1	none (no result: PfHsp90 set2)
CCOc1ccc2nc(NC(=O)C3(C)CC3(Br)Br)sc2c1 (configuration not stated)	rRNA inh HTS -41.9
COc1ccccc1C(=O)Nc1cccc(NC(=O)c2ccccc2C)c1	rRNA inh HTS -34
COc1ccc2c3c(n(C)c2c1)[C@H](CO)N(C(=O)Cc1ccccn1)CC31CN(CC2CCOCC2)C1	none (no result: PfHsp90 set2, Cneo AK release)
CC(C)(C)OC(=O)NOCC(=O)N(Cc1ccccc1)CC(O)COc1ccccc1 (configuration not stated)	DENV2 CPE inconclusive, rRNA inh HTS -18.1
Cc1cccc(N2CCN(C(=O)Cn3sc4nc(C)cc(C)c4c3=O)CC2C)c1 (configuration not stated)	PfHsp90 set2 167 (no result: DENV2 CPE, AF4-AF9 inh, rRNA inh HTS, S100A4 MyoIIA)
O=C(O)CCCC(=O)NCc1c(Cl)cccc1Sc1ccc(Cl)cc1	none (no result: rRNA inh HTS)
C[C@@H]1CCCCO[C@H](CN(C)C(=O)Nc2ccc(C(F)(F)F)cc2)[C@@H](C)CN([C@@H](C)CO)C(=O)c2cc(NS(=O)(=O)c3cn(C)cn3)ccc2O1	none (no result: PfHsp90 set2)
C[C@@H]1CN([C@H](C)CO)S(=O)(=O)c2ccc(C3=CCCC3)cc2O[C@@H]1CN(C)C(=O)C1CCOCC1	none (no result: PfHsp90 set2)
COc1ccccc1-n1c(SCC(=O)O)nc2c(sc(=S)n2-c2ccc(C)c(C)c2)c1=O	rRNA inh HTS -21
COc1ccc([Si](C)(C)[C@H]2[C@H](CCO)O[C@@]3(C(=O)N(Cc4ccccc4)c4ccc(N5CCC5=O)cc43)[C@@H]2C)cc1	none (no result: rRNA inh HTS, PfHsp90 set2)
Cc1ccc(S(=O)(=O)N(C)C[C@@H]2Oc3c(NC(=O)c4ccncc4)cccc3C(=O)N([C@H](C)CO)C[C@H]2C)cc1	none (no result: PfHsp90 set2)
O=C(NC(=S)N1CCOCC1)c1cn(-c2ccccc2)nc1-c1ccccc1	rRNA inh HTS -19
CN1CCN(C(=O)c2ccc3c(c2)N(Cc2cccc(Cl)c2)C(=O)c2ccccc2S3=O)CC1 (configuration not stated)	none
CCOC(=O)Cn1c(-c2ccc(OC)cc2)c(-c2ccc(OC)cc2)nnc1=O	rRNA inh HTS -22.0
COc1cccc(S(=O)(=O)N2CCCCN3[C@H](CO)[C@H](c4ccc(-c5cccnc5)cc4)[C@H]3C2)c1	none (no result: PfHsp90 set2)
Cc1noc(C)c1C(=O)N(C)C[C@@H]1OCc2ccccc2-c2c(n(C)c3ccccc23)C(=O)N([C@@H](C)CO)C[C@@H]1C	none (no result: PfHsp90 set2)
Cc1noc(C)c1S(=O)(=O)Nc1ccccc1Cl	none
CO[C@H]1CN(C)C(=O)c2ccc(NS(=O)(=O)c3ccc(Oc4ccccc4)cc3)cc2OC[C@H](C)NC[C@H]1C	DENV2 CPE 22 (no result: PfHsp90 set2)
CO[C@@H]1CN(C)C(=O)c2ccc(NC(=O)Nc3cc(F)ccc3F)cc2OC[C@@H](C)N(C(=O)c2ccccn2)C[C@@H]1C	none (no result: PfHsp90 set2)
COC(=O)c1ccc(CN2CCCC(CNC(=O)Cc3ccc(OC)cc3)C2)cc1 (configuration not stated)	none
O=[N+]([O-])c1ccc(NC(=S)N2CCc3ccccc32)cc1	rRNA inh HTS -18.9
CCS(=O)(=O)N1CCC2(CC1)CN(C(=O)CN1CCOCC1)[C@@H](CO)c1c2c2ccc(OC)cc2n1C	none (no result: PfHsp90 set2, Cneo AK release, S100A4 MyoIIA)
CCOc1cc(/C=N/NC(=O)C(=O)NC2CC2)cc(Br)c1O	DENV2 CPE 47
COc1ccc(S(=O)(=O)Nc2cccc3c2O[C@H](CN(C)C)[C@H](C)CN([C@@H](C)CO)C3=O)cc1	none (no result: PfHsp90 set2)
CCOC(=O)C1CCCN(Cc2cccc(Oc3ccccc3)c2)C1 (configuration not stated)	none
C[C@H](CO)N1C[C@H](C)[C@H](CN(C)C)Oc2ncc(-c3cccc(C(F)(F)F)c3)cc2C1=O	none (no result: PfHsp90 set2)
CC(=O)N1CCC(C(=O)NCCOc2cccc(C)c2)CC1	AF4-AF9 inh 26
CN(C(=O)c1ccc(NC(=O)Cc2cccc(NC(=O)C3CCN(C(=O)C4CC4)CC3)c2)cc1)C1CC1	DENV2 CPE 34
Cc1noc(C)c1S(=O)(=O)N(C)C[C@@H]1OCCCC[C@@H](C)Oc2ccc(NC(=O)CCCN(C)C)cc2C(=O)N([C@H](C)CO)C[C@H]1C	none (no result: PfHsp90 set2)
Cc1cccc(S(=O)(=O)N2CCCCN3[C@@H](CO)[C@@H](c4ccc(-c5cccnc5)cc4)[C@@H]3C2)c1	DENV2 CPE 28 (no result: PfHsp90 set2)
COc1ccccc1N1CCN(C(=O)c2cc(S(=O)(=O)N3CCCCC3)ccc2C)CC1	DENV2 CPE 34
CC1CCc2nc(NC(=O)c3cc(C(C)(C)C)nn3C)sc2C1 (configuration not stated)	none
COc1ccc(S(=O)(=O)NCC2CCCN(Cc3cccc(C(C)=O)c3)C2)cc1 (configuration not stated)	S100A4 MyoIIA 87
COCC(=O)Nc1ccc2c(c1)OC[C@H](C)NC[C@@H](C)[C@@H](OC)CN(C)C2=O	DENV2 CPE 24.1 (no result: PfHsp90 set2)
COC(=O)C(Cc1ccc(O)cc1)NC(=O)C12CC3CC(CC(C3)C1)C2 (configuration not stated)	none (no result: Cneo AK release)
CC(C)NC(=O)Nc1ccc2c(c1)C(=O)N([C@H](C)CO)C[C@@H](C)[C@H](CN(C)Cc1ccc3c(c1)OCO3)OCCCC[C@@H](C)O2	none (no result: AF4-AF9 inh, PfHsp90 set2, S100A4 MyoIIA)
COC(=O)N(C)C[C@H]1OCc2cn(nn2)CCCC(=O)N([C@H](C)CO)C[C@@H]1C	Cneo AK release 100 (no result: PfHsp90 set2)
